# Columns and labels:
# [1] = target: T1, 72 kDa type IV collagenase (Homo sapiens, UniProt P08253); assay: Inhibition of human MMP2 catalytic domain at 50 uM after 1 hr by fluorescent substrate assay
# In short: (§1)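 Single-concentration screen: each inhibitor tested at 50 µM against recombinant human MMP catalytic domain (MMP-1, MMP-2 or MMP-3) in a fluorescent substrate assay, with activity reported as percent inhibition.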
# Target sequence in this assay (P08253 110-660 limits assumed): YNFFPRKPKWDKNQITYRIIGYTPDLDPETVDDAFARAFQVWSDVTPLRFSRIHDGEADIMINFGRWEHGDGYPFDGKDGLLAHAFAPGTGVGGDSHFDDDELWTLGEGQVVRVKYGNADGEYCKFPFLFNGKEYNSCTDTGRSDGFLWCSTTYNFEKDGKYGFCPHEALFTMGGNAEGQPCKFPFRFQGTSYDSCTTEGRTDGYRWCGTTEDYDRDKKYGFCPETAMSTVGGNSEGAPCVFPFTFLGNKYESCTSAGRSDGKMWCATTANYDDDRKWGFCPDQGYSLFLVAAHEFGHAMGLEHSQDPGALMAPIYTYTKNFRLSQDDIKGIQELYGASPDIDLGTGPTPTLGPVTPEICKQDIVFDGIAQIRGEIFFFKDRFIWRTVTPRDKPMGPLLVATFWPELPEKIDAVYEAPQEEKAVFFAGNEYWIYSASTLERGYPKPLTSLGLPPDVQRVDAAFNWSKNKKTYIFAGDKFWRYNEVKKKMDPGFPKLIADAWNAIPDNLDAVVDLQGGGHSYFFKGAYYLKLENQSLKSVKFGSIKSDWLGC
# [2] = target: T2, Stromelysin-1 (Homo sapiens, UniProt P08254); assay: Inhibition of human MMP3 catalytic domain at 50 uM after 1 hr by fluorescent substrate assay; in short: as §1
# [3] = target: T3, Interstitial collagenase (Homo sapiens) (UniProt P03956); assay: Inhibition of human MMP1 catalytic domain at 50 uM after 1 hr by fluorescent substrate assay; in short: as §1
# T3 sequence (whole entry): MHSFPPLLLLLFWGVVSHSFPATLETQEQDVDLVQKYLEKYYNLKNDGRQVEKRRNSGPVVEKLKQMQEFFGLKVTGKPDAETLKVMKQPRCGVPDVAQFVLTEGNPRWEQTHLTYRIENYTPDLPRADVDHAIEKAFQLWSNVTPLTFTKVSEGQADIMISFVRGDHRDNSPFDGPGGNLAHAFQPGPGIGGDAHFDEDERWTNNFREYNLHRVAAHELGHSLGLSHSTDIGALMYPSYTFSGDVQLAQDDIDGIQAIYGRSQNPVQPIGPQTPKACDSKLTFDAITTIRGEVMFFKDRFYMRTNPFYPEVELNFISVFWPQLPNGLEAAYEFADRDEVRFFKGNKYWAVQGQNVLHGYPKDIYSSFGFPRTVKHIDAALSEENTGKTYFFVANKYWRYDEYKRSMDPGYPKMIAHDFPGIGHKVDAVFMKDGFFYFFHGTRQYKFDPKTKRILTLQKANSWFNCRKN
# [4] = target: T1, 72 kDa type IV collagenase; assay: Inhibition of human MMP2 catalytic domain by fluorescent substrate assay
# In short: (§2)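 IC50 against human MMP catalytic domain (MMP-1, MMP-2 or MMP-3) from a fluorescent substrate assay. It was determined only for inhibitors showing relatively strong inhibition in the 50 µM screen.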
# Target sequence in this assay (P08253 whole entry, the tested form may be a part): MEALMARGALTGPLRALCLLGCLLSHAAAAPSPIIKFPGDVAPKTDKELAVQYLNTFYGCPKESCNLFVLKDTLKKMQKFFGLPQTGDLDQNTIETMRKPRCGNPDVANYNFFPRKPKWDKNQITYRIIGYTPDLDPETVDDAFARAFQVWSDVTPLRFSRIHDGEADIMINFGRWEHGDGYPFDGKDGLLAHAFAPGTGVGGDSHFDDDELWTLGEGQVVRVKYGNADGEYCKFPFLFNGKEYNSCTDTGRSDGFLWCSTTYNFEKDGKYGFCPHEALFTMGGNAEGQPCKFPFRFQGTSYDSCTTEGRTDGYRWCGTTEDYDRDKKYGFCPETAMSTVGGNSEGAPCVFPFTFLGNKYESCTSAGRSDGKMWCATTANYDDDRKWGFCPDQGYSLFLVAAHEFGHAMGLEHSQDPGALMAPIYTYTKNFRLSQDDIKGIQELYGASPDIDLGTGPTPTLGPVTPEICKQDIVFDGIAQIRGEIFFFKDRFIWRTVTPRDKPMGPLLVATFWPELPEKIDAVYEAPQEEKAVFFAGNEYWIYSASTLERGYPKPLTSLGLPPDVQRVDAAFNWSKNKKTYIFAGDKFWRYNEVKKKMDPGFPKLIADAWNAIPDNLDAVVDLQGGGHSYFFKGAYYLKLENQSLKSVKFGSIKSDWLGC
# [5] = target: T4, Interstitial collagenase (Homo sapiens, UniProt P03956); assay: Inhibition of human MMP1 catalytic domain by fluorescent substrate assay; in short: as §2
# T4 sequence (P03956 whole entry): T3 sequence (whole entry)
# [6] = target: T2, Stromelysin-1; assay: Inhibition of human MMP3 catalytic domain by fluorescent substrate assay; in short: as §2
# T2 sequence (P08254 whole entry, the tested form may be a part): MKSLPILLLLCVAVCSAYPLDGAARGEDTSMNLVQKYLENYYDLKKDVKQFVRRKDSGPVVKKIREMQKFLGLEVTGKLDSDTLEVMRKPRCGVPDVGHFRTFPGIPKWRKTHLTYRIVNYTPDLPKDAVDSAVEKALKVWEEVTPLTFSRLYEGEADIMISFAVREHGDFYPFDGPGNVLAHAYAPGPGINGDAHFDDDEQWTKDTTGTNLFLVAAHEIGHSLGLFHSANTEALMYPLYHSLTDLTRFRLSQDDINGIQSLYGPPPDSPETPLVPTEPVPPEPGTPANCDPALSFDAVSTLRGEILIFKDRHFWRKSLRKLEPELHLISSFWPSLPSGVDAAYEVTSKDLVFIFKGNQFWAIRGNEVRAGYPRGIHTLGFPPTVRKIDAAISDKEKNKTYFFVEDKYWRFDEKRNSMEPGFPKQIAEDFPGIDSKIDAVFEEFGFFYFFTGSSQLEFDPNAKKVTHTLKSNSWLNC
SMILES,inhibition [1],inhibition [2],inhibition [3],IC50 [4],IC50 [5],IC50 [6]
O=C(NCc1ccc(-c2ccccc2)cc1)c1cc(=O)c(O)co1,14%,44%,12%,–,–,–
Cc1occ(O)c(=O)c1C(=O)NCc1ccc(-c2ccccc2)cc1,21%,28%,15%,–,–,–
Cc1occ(O)c(=S)c1C(=O)NCc1ccc(-c2ccccc2)cc1,94%,45%,52%,23 µM,–,–
O=C(NCc1ccc(-c2ccccc2)cc1)c1cc(=S)c(O)co1,98%,91%,62%,14.4 µM,44 µM,13.3 µM
Cc1cc(=O)c(O)c(CNCc2ccc(-c3ccccc3)cc2)o1,63%,4%,6%,37.7 µM,–,–
COc1ccc(CNC(=O)c2cc(=S)c(O)co2)cc1,85%,91%,31%,–,–,13.9 µM
CCOC(=O)c1c(C)oc(CNCc2ccc(-c3ccccc3)cc2)c(O)c1=O,18%,< 1%,13%,–,–,–
COc1ccc(CNC(=O)c2c(C)occ(O)c2=S)cc1,69%,36%,49%,30 µM,–,–
Cc1cc(=O)c(O)c(COCc2ccc(-c3ccccc3)cc2)o1,15%,26%,21%,–,–,–
COc1ccc(CNC(=O)c2c(C)occ(O)c2=O)cc1,33%,18%,15%,–,–,–

# The remaining lines, values ahead:
inhibition [1],inhibition [2],inhibition [3],IC50 [4],IC50 [5],IC50 [6],SMILES
–,–,–,–,–,5.6 µM,Cc1cc(=S)c(O)c(C(=O)NCc2ccc(-c3ccccc3)cc2)o1
24%,32%,17%,–,–,–,Cc1occ(O)c(=O)c1C(=O)NCc1ccc(O)cc1
–,–,–,–,> 50 µM,–,Cc1cc(=O)c(O)c(C(=O)NCc2ccc(-c3ccccc3)cc2)o1
25%,94%,66%,–,–,3.7 µM,Cc1cc(=O)c(O)c(C(=O)NCc2ccc(O)cc2)o1
26%,93%,29%,–,–,–,COc1ccc(CNC(=O)c2oc(C)cc(=O)c2O)cc1
94%,97%,70%,19 µM,30 µM,16.4 µM,COc1ccc(CNC(=O)c2oc(C)cc(=S)c2O)cc1
11%,22%,16%,–,–,–,COc1ccc(CNC(=O)c2cc(=O)c(O)co2)cc1
24%,32%,18%,–,–,–,COc1ccc(CNC(=O)c2c(C)oc(CO)c(O)c2=O)cc1
